# Results: ChEMBL document CHEMBL4118027, “Preussilides A-F, Bicyclic Polyketides from the Endophytic Fungus Preussia similis with Antiproliferative Activity” (J Nat Prod, 2017)
# The source made the active and inactive calls. No cut-off for these calls is given here.
# Key:
# A-431 = assay: Cytotoxicity against human A431 cells assessed as reduction in cell viability after 5 days by MTT assay; format: functional, cell-based; conditions: A-431, 120 h
# In short: (§1)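 MTT viability assay run over 5 days on a panel of eight lines (L929, KB3.1, A431, A549, SKOV-3, PC-3, MCF-7, U2OS). IC50 values were derived.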
# U2OS [1] = assay: Cytotoxicity against human U2OS cells assessed as reduction in cell viability after 5 days by MTT assay; format: functional, cell-based; conditions: 120 h; in short: as §1
# Staphylococcus aureus = assay: Antibacterial activity against Staphylococcus aureus DSM 346 by serial dilution method; format: functional, organism-based
# Escherichia coli = assay: Antibacterial activity against Escherichia coli DSM 498 by serial dilution method; format: functional, organism-based
# [2] = tested on: Chromobacterium violaceum; assay: Antibacterial activity against Chromobacterium violaceum DSM 30191 by serial dilution method; format: functional, organism-based
# Setaria italica = assay: Phytotoxicity against Setaria italica assessed as inhibition of seedling germination at 100 ug/disk; format: functional, organism-based
# U2OS [3] = assay: Induction of morphological changes in human U2OS cells assessed as aberrantly sized cells with abnormal small nuclei formation at 0.25 to 5 ug/ml after 24 hrs by DAPI staining based immunofluorescence microscopic method; format: functional, cell-based
# In short: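 U2OS in DMEM (4.5 g/L glucose, 10% FBS), 37 °C, 7% CO2, seeded 3 × 10^4/well on fibronectin-coated coverslips and adhered 16 h. Treated 24 h at 0.25, 0.5, 2.5, 5 or 10 μg/mL (diluted from 1 mg/mL DMSO stock), DMSO control. Fixed in 4% PFA/PBS 20 min; anti-α-tubulin (DM1A), phalloidin-Alexa 488 and DNA stain; immunofluorescence imaging.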
# U2OS [4] = assay: Cell cycle arrest in human U2OS cells assessed as small cells with reduced nuclear size at 5 ug/ml after 18 hrs by propidium iodide staining based flow cytometry (reference value: 0.19%); format: functional; parameters: scale not given: the % may be the effect or the level left
# In short: (§2)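 U2OS were seeded at 7 × 10^5/well in six-well plates and exposed to 5 or 10 μg/mL for 18 h after spreading, with untreated and DMSO mock controls. Cells were trypsinized, fixed in 2% PFA/PBS, then in ice-cold methanol 30 min. Staining: anti-tubulin/anti-lamin antibodies plus RNase A and propidium iodide. Flow cytometry assigned G1, S, G2-M and sub-G1 by DNA content.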
# U2OS [5] = assay: Cell cycle arrest in human U2OS cells assessed as small cells with reduced nuclear size at 10 ug/ml after 18 hrs by propidium iodide staining based flow cytometry (reference value: 0.19%); format: functional; parameters: scale not given: the % may be the effect or the level left; in short: as §2
# U2OS [6] = assay: Cell cycle arrest in human U2OS cells assessed as accumulation at G1 phase at 5 ug/ml after 18 hrs by propidium iodide staining based flow cytometry (reference value: 50.1%); format: functional; in short: as §2
# U2OS [7] = assay: Cell cycle arrest in human U2OS cells assessed as accumulation at S phase at 5 ug/ml after 18 hrs by propidium iodide staining based flow cytometry (reference value: 19%); format: functional; in short: as §2
# U2OS [8] = assay: Cell cycle arrest in human U2OS cells assessed as accumulation at sub-G1 phase at 10 ug/ml after 18 hrs by propidium iodide staining based flow cytometry (reference value: 0.19%); format: functional; in short: as §2
smiles,measurement,setting,value
CC(=O)CC1=C(C)C=C2C[C@@H](C)C(=O)[C@@H](C)[C@@H]2[C@H]1/C=C(C)/C=C(C)/C=C/C(=O)O,IC50,A-431,10.1 µM
same,IC50,U2OS [1],6.8 µM
same,Activity,Staphylococcus aureus,inactive
same,Activity,Escherichia coli,inactive
same,Activity,[2],inactive
same,Activity,Setaria italica,inactive
same,Activity,U2OS [3],Active
same,Activity,U2OS [4],1.96%
same,Activity,U2OS [5],25.5%
same,Activity,U2OS [6],56.3%
same,Activity,U2OS [7],17.4%
same,Activity,U2OS [8],21.9%
